Laboratory results as given in ChEMBL document CHEMBL1150203, “Antimicrobial diterpenes of Croton sonderianus, 1. Hardwickic and 3,4-secotrachylobanoic acids” (1991).
≈ marks a conversion by molar mass, not a printed value. Calls of active or inactive are those of the source. The calls are words filed in the database; no cut-off is given here.

Key:
Saccharomyces cerevisiae [1] = assay: Antifungal activity against Saccharomyces cerevisiae ATCC 9763 at 1 mg/ml after 72 hrs by agar-well diffusion assay; format: functional
Summary of the method: (§1)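 Fungi and yeasts streaked on mycophil agar from broth culture diluted 1:10 in sterile water; 100 μl of compound at 1 mg/ml placed in 11 mm cork-borer wells; plates held at 30°. Inhibition zone width (mm) recorded at 48 and 72 h and coded – to ++++ (1–2, 3–6, 7–12, >13 mm); amphotericin B positive control.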

Candida albicans [2] = assay: Antifungal activity against Candida albicans ATCC 10231 at 1 mg/ml after 48 hrs by agar-well diffusion assay; format: functional; conditions: ATCC 10231, 48 h, read-out: IZ; summary of the method: as §1
Candida albicans [3] = assay: Antifungal activity against Candida albicans ATCC 10231 at 1 mg/ml after 72 hrs by agar-well diffusion assay; format: functional; conditions: ATCC 10231, 72 h, read-out: IZ; summary of the method: as §1
Aspergillus niger [4] = assay: Antifungal activity against Aspergillus niger ATCC 16888 at 1 mg/ml after 48 hrs by agar-well diffusion assay; format: functional; summary of the method: as §1
Aspergillus niger [5] = assay: Antifungal activity against Aspergillus niger ATCC 16888 at 1 mg/ml after 72 hrs by agar-well diffusion assay; format: functional; summary of the method: as §1
[6] = test system: Trichophyton mentagrophytes; assay: Antifungal activity against Trichophyton mentagrophytes ATCC 9972 at 1 mg/ml after 48 hrs by agar-well diffusion assay; format: functional; conditions: ATCC 9972, 48 h, read-out: IZ; summary of the method: as §1
[7] = test system: Trichophyton mentagrophytes; assay: Antifungal activity against Trichophyton mentagrophytes ATCC 9972 at 1 mg/ml after 72 hrs by agar-well diffusion assay; format: functional; conditions: ATCC 9972, 72 h, read-out: IZ; summary of the method: as §1
Trametes sanguinea [8] = assay: Antifungal activity against Polyporus sanguineus ATCC 16422 at 1 mg/ml after 48 hrs by agar-well diffusion assay; format: functional; summary of the method: as §1
Trametes sanguinea [9] = assay: Antifungal activity against Polyporus sanguineus ATCC 16422 at 1 mg/ml after 72 hrs by agar-well diffusion assay; format: functional; summary of the method: as §1
Helminthosporium [10] = assay: Antifungal activity against Helminthosporium ATCC 4671 at 1 mg/ml after 48 hrs by agar-well diffusion assay; format: functional; conditions: ATCC 4671, 48 h, read-out: IZ; summary of the method: as §1
Helminthosporium [11] = assay: Antifungal activity against Helminthosporium ATCC 4671 at 1 mg/ml after 72 hrs by agar-well diffusion assay; format: functional; conditions: ATCC 4671, 72 h, read-out: IZ; summary of the method: as §1
Bacillus subtilis [12] = assay: Antibacterial activity against Bacillus subtilis ATCC 6633 after 24 hrs by twofold serial dilution method; format: functional; conditions: ATCC 6633, 24 h
Bacillus subtilis [13] = assay: Antibacterial activity against Bacillus subtilis ATCC 6633 after 48 hrs by twofold serial dilution method; format: functional; conditions: ATCC 6633, 48 h
[14] = test system: Trichophyton mentagrophytes; assay: Antifungal activity against Trichophyton mentagrophytes ATCC 9972 after 24 hrs by twofold serial dilution method; format: functional; conditions: ATCC 9972, 24 h
[15] = test system: Trichophyton mentagrophytes; assay: Antifungal activity against Trichophyton mentagrophytes ATCC 9972 after 48 hrs by twofold serial dilution method; format: functional; conditions: ATCC 9972, 48 h
Bacillus subtilis [16] = assay: Antibacterial activity against Bacillus subtilis ATCC 6633 at 1 mg/ml after 24 hrs by agar-well diffusion assay; format: functional; conditions: ATCC 6633, 24 h, read-out: IZ
Summary of the method: (§2)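 Agar-well diffusion on eugon agar, bacteria streaked by quadrant method from broth culture diluted 1:10 in sterile water; 11 mm wells given 100 μl of compound at 1 mg/ml; 37° incubation. Zone width (mm) read at 24 and 48 h, coded –, + (1–2), ++ (3–6), +++ (7–12), ++++ (>13); streptomycin sulfate positive control.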

Bacillus subtilis [17] = assay: Antibacterial activity against Bacillus subtilis ATCC 6633 at 1 mg/ml after 48 hrs by agar-well diffusion assay; format: functional; conditions: ATCC 6633, 48 h, read-out: IZ; summary of the method: as §2
Escherichia coli [18] = assay: Antibacterial activity against Escherichia coli ATCC 10536 at 1 mg/ml after 24 hrs by agar-well diffusion assay; format: functional; summary of the method: as §2
Escherichia coli [19] = assay: Antibacterial activity against Escherichia coli ATCC 10536 at 1 mg/ml after 48 hrs by agar-well diffusion assay; format: functional; summary of the method: as §2
Staphylococcus aureus [20] = assay: Antibacterial activity against Staphylococcus aureus ATCC 6538 at 1 mg/ml after 24 hrs by agar-well diffusion assay; format: functional; conditions: ATCC 6538, 24 h, read-out: IZ; summary of the method: as §2
Staphylococcus aureus [21] = assay: Antibacterial activity against Staphylococcus aureus ATCC 6538 at 1 mg/ml after 48 hrs by agar-well diffusion assay; format: functional; conditions: ATCC 6538, 48 h, read-out: IZ; summary of the method: as §2
[22] = test system: Mycolicibacterium smegmatis; assay: Antibacterial activity against Mycobacterium smegmatis ATCC 607 at 1 mg/ml after 48 hrs by agar-well diffusion assay; format: functional; conditions: ATCC 607, 48 h, read-out: IZ
Summary of the method: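 Quadrant-streaked eugon agar plates (broth culture diluted 1:10 in water) with 11 mm wells receiving 100 μl of 1 mg/ml compound, incubated at 37°; inhibition zone width in mm scored at 48 h and 72 h as –, +, ++, +++, ++++ (1–2, 3–6, 7–12, >13 mm); streptomycin sulfate control.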

Pseudomonas aeruginosa [23] = assay: Antibacterial activity against Pseudomonas aeruginosa ATCC 15442 at 1 mg/ml after 24 hrs by agar-well diffusion assay; format: functional; summary of the method: as §2
Pseudomonas aeruginosa [24] = assay: Antibacterial activity against Pseudomonas aeruginosa ATCC 15442 at 1 mg/ml after 48 hrs by agar-well diffusion assay; format: functional; summary of the method: as §2
Saccharomyces cerevisiae [25] = assay: Antifungal activity against Saccharomyces cerevisiae ATCC 9763 at 1 mg/ml after 48 hrs by agar-well diffusion assay; format: functional; summary of the method: as §1
[26] = test system: Mycolicibacterium smegmatis; assay: Antibacterial activity against Mycobacterium smegmatis ATCC 607 at 1 mg/ml after 48 hrs by agar-well diffusion assay; conditions: ATCC 607, 48 h, read-out: IZ
Saccharomyces cerevisiae [27] = assay: Antifungal activity against Saccharomyces cerevisiae ATCC 9763 after 24 hrs by twofold serial dilution method; format: functional; conditions: ATCC 9763, 24 h
Saccharomyces cerevisiae [28] = assay: Antifungal activity against Saccharomyces cerevisiae ATCC 9763 after 48 hrs by twofold serial dilution method; format: functional; conditions: ATCC 9763, 48 h

C[C@@H]1CC[C@@]2(C)C(C(=O)O)=CCC[C@@H]2[C@@]1(C)CCc1ccoc1
inhibition zone (IZ) (Saccharomyces cerevisiae [1]): inactive
zone of inhibition at 1000 µg/mL (Candida albicans [2]): 1 mm
zone of inhibition at 1000 µg/mL (Candida albicans [3]): 3 mm
inhibition zone (IZ) (Aspergillus niger [4]): inactive
inhibition zone (IZ) (Aspergillus niger [5]): inactive
zone of inhibition at 1000 µg/mL [6]: 7 mm
zone of inhibition at 1000 µg/mL [7]: 3 mm
inhibition zone (IZ) (Trametes sanguinea [8]): inactive
inhibition zone (IZ) (Trametes sanguinea [9]): inactive
zone of inhibition at 1000 µg/mL (Helminthosporium [10]): 3 mm
zone of inhibition at 1000 µg/mL (Helminthosporium [11]): 3 mm
MIC (Bacillus subtilis [12]): 0.78 µg/mL (≈ 2.46 µM)
MIC (Bacillus subtilis [13]): 1.56 µg/mL (≈ 4.93 µM)
MIC [14]: 25 µg/mL (≈ 79 µM)
MIC [15]: 25 µg/mL (≈ 79 µM)
zone of inhibition at 1000 µg/mL (Bacillus subtilis [16]): 7 mm
zone of inhibition at 1000 µg/mL (Bacillus subtilis [17]): 7 mm
inhibition zone (IZ) (Escherichia coli [18]): inactive
inhibition zone (IZ) (Escherichia coli [19]): inactive
zone of inhibition at 1000 µg/mL (Staphylococcus aureus [20]): 3 mm
zone of inhibition at 1000 µg/mL (Staphylococcus aureus [21]): 3 mm
zone of inhibition at 1000 µg/mL [22]: 7 mm
inhibition zone (IZ) (Pseudomonas aeruginosa [23]): inactive
inhibition zone (IZ) (Pseudomonas aeruginosa [24]): inactive
inhibition zone (IZ) (Saccharomyces cerevisiae [25]): inactive
zone of inhibition at 1000 µg/mL [26]: 7 mm

C[C@@H]1[C@H](O)[C@@H](C)/C=C/C=C/C=C/C=C/C=C/C=C/C=C/[C@H](O[C@@H]2O[C@H](C)[C@@H](O)[C@H](N)[C@@H]2O)C[C@@H]2O[C@](O)(C[C@@H](O)C[C@@H](O)[C@H](O)CC[C@@H](O)C[C@@H](O)CC(=O)O[C@H]1C)C[C@H](O)[C@H]2C(=O)O [AMPHOTERICIN B]
zone of inhibition at 1000 µg/mL (Saccharomyces cerevisiae [1]; ATCC 9763, 72 h, read-out: IZ): 7 mm
zone of inhibition at 1000 µg/mL (Candida albicans [2]): 7 mm
zone of inhibition at 1000 µg/mL (Candida albicans [3]): 7 mm
zone of inhibition at 1000 µg/mL (Aspergillus niger [4]; ATCC 16888, 48 h, read-out: IZ): 7 mm
zone of inhibition at 1000 µg/mL (Aspergillus niger [5]; ATCC 16888, 72 h, read-out: IZ): 7 mm
zone of inhibition at 1000 µg/mL [6]: 7 mm
zone of inhibition at 1000 µg/mL [7]: 7 mm
zone of inhibition at 1000 µg/mL (Trametes sanguinea [8]; ATCC 16422, 48 h, read-out: IZ): > 12 mm
zone of inhibition at 1000 µg/mL (Trametes sanguinea [9]; ATCC 16422, 72 h, read-out: IZ): > 12 mm
zone of inhibition at 1000 µg/mL (Helminthosporium [10]): > 12 mm
zone of inhibition at 1000 µg/mL (Helminthosporium [11]): > 12 mm
MIC [14]: 0.78 µg/mL (≈ 0.844 µM)
MIC [15]: 0.78 µg/mL (≈ 0.844 µM)
MIC (Saccharomyces cerevisiae [27]): 6.25 µg/mL (≈ 6.76 µM)
MIC (Saccharomyces cerevisiae [28]): 12.5 µg/mL (≈ 13.5 µM)
zone of inhibition at 1000 µg/mL (Saccharomyces cerevisiae [25]; ATCC 9763, 48 h, read-out: IZ): 7 mm
